Reference: ChEMBL document CHEMBL1125626, “Synthesis and structure-activity relationship of new cephalosporins with amino heterocycles at C-7. Dependence of the antibacterial spectrum and beta-lactamase stability on the pKa of the C-7 heterocycle” (1991)
In brackets after ≈: the same amount, converted by molar mass.

What was measured:
[1] = test system: Staphylococcus aureus; assay: Minimum inhibitory concentration against Staphylococcus aureus A6 (inoculum, 10e5 cfu per spot); type: functional
Method in brief: (§1)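 MIC in µg/mL, determined in Jewell and Permain growth medium with spot inoculation at 10^5 cfu per spot.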

[2] = test system: Streptococcus pyogenes; assay: Minimum inhibitory concentration against Streptococcus pyogenes (inoculum, 10e5 cfu per spot) A1; type: functional; method in brief: as §1
[3] = test system: Escherichia coli; assay: Minimum inhibitory concentration against Escherichia coli A8 (inoculum, 10e5 cfu per spot); type: functional; method in brief: as §1
[4] = test system: Staphylococcus aureus; assay: (§2) Minimum inhibitory concentration against Staphylococcus aureus A5(inoculum, 10e5 cfu per spot); type: functional; conditions: in the assay text read “10e2 cfu per spot” for “10e5 cfu per spot”
[5] = test system: Pseudomonas aeruginosa; assay: Minimum inhibitory concentration against Pseudomonas aeruginosa A21 (inoculum, 10e5 cfu per spot); type: functional; method in brief: as §1
[6] = test system: Proteus mirabilis; assay: Minimum inhibitory concentration against Proteus mirabilis A18 (inoculum, 10e5 cfu per spot); type: functional; method in brief: as §1
[7] = test system: Serratia marcescens; assay: Minimum inhibitory concentration against Serratia marcescens A16 (inoculum, 10e5 cfu per spot); type: functional; method in brief: as §1
[8] = test system: Enterobacter cloacae; assay: Minimum inhibitory concentration against Enterobacter cloacae A13(inoculum, 10e5 cfu per spot); type: functional; conditions: in the assay text read “10e2 cfu per spot” for “10e5 cfu per spot”
[9] = test system: Enterobacter cloacae; assay: Minimum inhibitory concentration against Enterobacter cloacae A13(inoculum, 10e2 cfu per spot)
[10] = test system: Klebsiella aerogenes; assay: Minimum inhibitory concentration against Klebsiella aerogenes X6 (inoculum, 10e4 cfu per spot); type: functional
Method in brief: (§3)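 MIC in µg/mL, determined in Jewell and Permain growth medium with spot inoculation at 10^4 cfu per spot. P99 is described as a constitutive type I lactamase producer.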

[11] = test system: Enterobacter cloacae; assay: Minimum inhibitory concentration against Enterobacter cloacae P99 (inoculum, 10e4 cfu per spot); type: functional; method in brief: as §3
[12] = test system: Staphylococcus aureus; assay: Minimum inhibitory concentration against Staphylococcus aureus A4 (inoculum, 10e5 cfu per spot); type: functional; method in brief: as §1
[13] = test system: Escherichia coli; assay: Minimum inhibitory concentration against Escherichia coli TEM X3 (inoculum, 10e4 cfu per spot)(TEM I type lactamase producer)
[14] = test system: Escherichia coli; assay: Minimum inhibitory concentration against Escherichia coli DCO (inoculum, 10e4 cfu per spot); type: functional; method in brief: as §3
[15] = test system: Proteus vulgaris; assay: Minimum inhibitory concentration against Proteus vulgaris Pv9 (inoculum, 10e5 cfu per spot)
[16] = test system: Klebsiella pneumoniae; assay: Minimum inhibitory concentration against Klebsiella pneumoniae A24 (inoculum, 10e5 cfu per spot); type: functional; method in brief: as §1
[17] = test system: Escherichia coli; assay: Minimum inhibitory concentration against Escherichia coli DC2 (inoculum, 10e4 cfu per spot); type: functional; method in brief: as §3
[18] = test system: Enterobacter cloacae; assay: Minimum inhibitory concentration against Enterobacter cloacae A13 (inoculum, 10e5 cfu per spot); type: functional; method in brief: as §1
[19] = test system: Enterobacter cloacae; assay: Minimum inhibitory concentration against Enterobacter cloacae P99 (inoculum, 10e4 cfu per spot)(type I lactamase producer); type: functional; method in brief: as §3
[20] = test system: Proteus mirabilis; assay: Minimum inhibitory concentration against Proteus mirabilis A18(inoculum, 10e5 cfu per spot); type: functional; method in brief: as §1
[21] = test system: Klebsiella aerogenes; assay: Minimum inhibitory concentration against Klebsiella aerogenes X5L (inoculum, 10e4 cfu per spot); type: functional; method in brief: as §3
[22] = test system: Escherichia coli; assay: Minimum inhibitory concentration against Escherichia coli X4 (inoculum, 10e4 cfu per spot)
[23] = test system: Escherichia coli; assay: Minimum inhibitory concentration against Escherichia coli A8(inoculum, 10e5 cfu per spot). Parentheses value indicate inoculum, 10e2 cfu per spot; type: functional
Method in brief: (§4)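 MIC in µg/mL in Jewell and Permain growth medium. Each strain was spot-inoculated at 10^5 cfu per spot; the bracketed values come from a 10^2 cfu per spot inoculum.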

[24] = test system: Proteus mirabilis; assay: Minimum inhibitory concentration against Proteus mirabilis A18(inoculum, 10e5 cfu per spot). Parentheses value indicate inoculum, 10e2 cfu per spot; type: functional; method in brief: as §4
[25] = test system: Enterobacter cloacae; assay: Minimum inhibitory concentration against Enterobacter cloacae A13(inoculum, 10e5 cfu per spot). Parentheses value indicate inoculum, 10e2 cfu per spot; type: functional; method in brief: as §4
[26] = test system: Pseudomonas aeruginosa; assay: Minimum inhibitory concentration against Pseudomonas aeruginosa A21(inoculum, 10e5 cfu per spot). Parentheses value indicate inoculum, 10e2 cfu per spot; type: functional; method in brief: as §4
[27] = test system: Proteus vulgaris; assay: Minimum inhibitory concentration against Proteus vulgaris Pv9(inoculum, 10e5 cfu per spot). Parentheses value indicate inoculum, 10e2 cfu per spot
[28] = test system: Serratia marcescens; assay: Minimum inhibitory concentration against Serratia marcescens A16(inoculum, 10e5 cfu per spot). Parentheses value indicate inoculum, 10e2 cfu per spot; type: functional; method in brief: as §4
[29] = test system: Staphylococcus aureus; assay: Minimum inhibitory concentration against Staphylococcus aureus A6(inoculum, 10e5 cfu per spot). Parentheses value indicate inoculum, 10e2 cfu per spot; type: functional; method in brief: as §4
[30] = test system: Staphylococcus aureus; assay: Minimum inhibitory concentration against Staphylococcus aureus A4(inoculum, 10e5 cfu per spot). Parentheses value indicate inoculum, 10e2 cfu per spot; type: functional; method in brief: as §4
[31] = test system: Klebsiella pneumoniae; assay: Minimum inhibitory concentration against Klebsiella pneumoniae A24(inoculum, 10e5 cfu per spot). Parentheses value indicate inoculum, 10e2 cfu per spot; type: functional; method in brief: as §4
[32] = test system: Staphylococcus aureus; assay: as §2; type: functional; method in brief: as §1
[33] = as §2; type: functional; method in brief: as §1

SMILES	MIC [1] [µg/mL]	MIC [2] [µg/mL]	MIC [3] [µg/mL]	MIC [5] [µg/mL]	MIC [6] [µg/mL]	MIC [7] [µg/mL]	MIC [10] [µg/mL]	MIC [11] [µg/mL]	MIC [12] [µg/mL]	MIC [13] [µg/mL]	MIC [14] [µg/mL]	MIC [15] [µg/mL]	MIC [16] [µg/mL]	MIC [17] [µg/mL]	MIC [18] [µg/mL]	MIC [19] [µg/mL]	MIC [21] [µg/mL]	MIC [22] [µg/mL]	also measured
CC(=O)OCC1=C(C(=O)OC(c2ccccc2)c2ccccc2)N2C(=O)[C@@H](Nc3nc4ccccc4s3)C2SC1 (some centres undefined)	0.5 (≈ 0.875 µM)	1 (≈ 1.75 µM)	200 (≈ 350 µM)	> 1000	200 (≈ 350 µM)	1000 (≈ 1750 µM)													MIC [4]: 0.5 µg/mL (≈ 0.875 µM); MIC [8]: 200 µg/mL (≈ 350 µM)
CC1=C(C(=O)OC(c2ccccc2)c2ccccc2)N2C(=O)[C@@H](Nc3nc4ccccc4o3)C2SC1 (some centres undefined)	8 (≈ 16.1 µM)	200 (≈ 402 µM)	> 1000	> 1000	1000 (≈ 2010 µM)	> 1000													MIC [4]: 8 µg/mL (≈ 16.1 µM); MIC [9]: 1000 µg/mL (≈ 2010 µM)
CC(=O)OCC1=C(C(=O)OC(c2ccccc2)c2ccccc2)N2C(=O)[C@@H](Nc3nc4ccccc4[nH]3)C2SC1 (some centres undefined)	2 (≈ 3.61 µM)	2 (≈ 3.61 µM)	2 (≈ 3.61 µM)	≥ 128		64 (≈ 115 µM)	2 (≈ 3.61 µM)	2 (≈ 3.61 µM)	8 (≈ 14.4 µM)	2 (≈ 3.61 µM)	0.5 (≈ 0.902 µM)	64 (≈ 115 µM)	1 (≈ 1.8 µM)	< 0.03	≥ 128	≥ 128	≥ 128	0.25 (≈ 0.451 µM)	MIC [20]: 4 µg/mL (≈ 7.21 µM)
CC1=C(C(=O)OC(c2ccccc2)c2ccccc2)N2C(=O)[C@@H](NC3=NC4CC4N3)C2SC1 (some centres undefined)		128 (≈ 278 µM)					2 (≈ 4.34 µM)	1 (≈ 2.17 µM)		1 (≈ 2.17 µM)	1 (≈ 2.17 µM)			0.5 (≈ 1.09 µM)		2 (≈ 4.34 µM)	2 (≈ 4.34 µM)	1 (≈ 2.17 µM)	MIC [23]: 2 µg/mL (≈ 4.34 µM); MIC [24]: > 256 µg/mL; MIC [25]: 4 µg/mL (≈ 8.69 µM); MIC [26]: 256 µg/mL (≈ 556 µM); MIC [27]: > 256 µg/mL; MIC [28]: 4 µg/mL (≈ 8.69 µM); MIC [29]: > 256 µg/mL; MIC [30]: > 256 µg/mL; MIC [31]: 1 µg/mL (≈ 2.17 µM)
CC1=C(C(=O)OC(c2ccccc2)c2ccccc2)N2C(=O)[C@@H](Nc3nc4ccccc4s3)C2SC1 (some centres undefined)		40 (≈ 77.9 µM)	> 1000	> 1000	1000 (≈ 1950 µM)	> 1000													MIC [32]: 1 µg/mL (≈ 1.95 µM); MIC [9]: > 1000 µg/mL
CC(=O)OCC1=C(C(=O)OC(c2ccccc2)c2ccccc2)N2C(=O)[C@@H](Nc3nc4cc(C)ccc4[nH]3)C2SC1 (some centres undefined)	2 (≈ 3.52 µM)	1 (≈ 1.76 µM)	2 (≈ 3.52 µM)	> 256		128 (≈ 225 µM)	4 (≈ 7.03 µM)	2 (≈ 3.52 µM)	16 (≈ 28.1 µM)	4 (≈ 7.03 µM)	1 (≈ 1.76 µM)	256 (≈ 450 µM)	4 (≈ 7.03 µM)	0.06 (≈ 0.106 µM)	256 (≈ 450 µM)	256 (≈ 450 µM)	128 (≈ 225 µM)	1 (≈ 1.76 µM)	MIC [20]: 4 µg/mL (≈ 7.03 µM)
Cn1nnnc1SCC1=C(C(=O)OC(c2ccccc2)c2ccccc2)N2C(=O)[C@@H](Nc3nc4cc(O)ccc4[nH]3)C2SC1 (some centres undefined)	2 (≈ 3.19 µM)	0.5 (≈ 0.798 µM)	0.25 (≈ 0.399 µM)	> 256	0.5 (≈ 0.798 µM)	64 (≈ 102 µM)	0.25 (≈ 0.399 µM)	0.25 (≈ 0.399 µM)	16 (≈ 25.5 µM)	1 (≈ 1.6 µM)	0.12 (≈ 0.191 µM)	16 (≈ 25.5 µM)	4 (≈ 6.38 µM)	< 0.03	> 256	32 (≈ 51.1 µM)	64 (≈ 102 µM)	0.12 (≈ 0.191 µM)	
CC(=O)OCC1=C(C(=O)OC(c2ccccc2)c2ccccc2)N2C(=O)[C@@H](Nc3nc4cc(CN)ccc4[nH]3)C2SC1 (some centres undefined)	4 (≈ 6.85 µM)	0.5 (≈ 0.857 µM)	0.12 (≈ 0.206 µM)	> 256	32 (≈ 54.8 µM)	> 256	0.25 (≈ 0.428 µM)	0.12 (≈ 0.206 µM)	32 (≈ 54.8 µM)	2 (≈ 3.43 µM)	0.12 (≈ 0.206 µM)	64 (≈ 110 µM)	1 (≈ 1.71 µM)	0.06 (≈ 0.103 µM)	256 (≈ 439 µM)	64 (≈ 110 µM)	32 (≈ 54.8 µM)	0.12 (≈ 0.206 µM)	
CC1=C(C(=O)OC(c2ccccc2)c2ccccc2)N2C(=O)[C@@H](NC3=NCCN3)C2SC1 (some centres undefined)	> 256	128 (≈ 285 µM)	2 (≈ 4.46 µM)	> 256	256 (≈ 571 µM)	> 256	4 (≈ 8.92 µM)	2 (≈ 4.46 µM)	> 256	2 (≈ 4.46 µM)	4 (≈ 8.92 µM)	> 256	4 (≈ 8.92 µM)	2 (≈ 4.46 µM)	4 (≈ 8.92 µM)	4 (≈ 8.92 µM)	4 (≈ 8.92 µM)	2 (≈ 4.46 µM)	
CC1=C(C(=O)OC(c2ccccc2)c2ccccc2)N2C(=O)[C@@H](Nc3nc4ccccc4[nH]3)C2SC1 (some centres undefined)	40 (≈ 80.5 µM)	40 (≈ 80.5 µM)	8 (≈ 16.1 µM)	> 1000	8 (≈ 16.1 µM)	200 (≈ 403 µM)													MIC [33]: 8 µg/mL (≈ 16.1 µM); MIC [8]: 8 µg/mL (≈ 16.1 µM)
